“And” between values parts separate entries of the source, which are not always exact repeats. Equal entries are not always repeated.
Assays:
Assay type in all cases: toxicity, cell-based
[1] = system: Fibroblast; experiment: Multiplex assay against human fibroblast; conditions: number of replicates 2
Summary of the method: (§1)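 Four dyes were applied at seeding to live cells: Hoechst33342, BioTracker Green Microtubule Cytoskeleton Dye, MitoTracker Red and Annexin V Alexa Fluor 680. Imaging after compound addition used a CQ1 microscope at 37°C and 5% CO2. CellPathfinder machine-learning gating then sorted cells into Hoechst high-intensity objects or normal cells, normal cells into healthy, pyknosed or fragmented nuclei, and pyknosed cells into mitotic or apoptotic, with tubulin, mitochondrial-mass and membrane-permeability phenotypes given as per cents of healthy-nucleus cells.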

[2] = system: HEK-293T; experiment: Multiplex assay against HEK293T; conditions: human, number of replicates 2; summary of the method: as §1
[3] = system: U2OS; experiment: Multiplex assay against U2OS; conditions: human, number of replicates 2; summary of the method: as §1
[4] = 12 h, 1 µM, compound concentration 1 uM
[5] = 12 h, 10 µM, compound concentration 10 uM
[6] = 24 h, 1 µM, compound concentration 1 uM
[7] = 24 h, 10 µM, compound concentration 10 uM
[8] = 48 h, 1 µM, compound concentration 1 uM
[9] = 48 h, 10 µM, compound concentration 10 uM

Br.Cc1cccc(C2CN(C)CCc3c2cc(O)c(O)c3Cl)c1 (stereo not given)
Population Apoptotic (%) [1, 4]: 50% and 47%
Population Fragmented Nuclei (%) [1, 4]: 10% and 13%
Population Healthy Nuclei (%) [1, 4]: 79%
Population Hoechst High Intensity Objects (%) [1, 4]: 0%
Population Membrane Permeable-Phenotype (%) [1, 4]: 1% and 4%
Population Mitochondria Different-Phenotype (%) [1, 4]: 0% and 1%
Population Mitotic Cells (%) [1, 4]: 50% and 52%
Population Normal (%) [1, 4]: 100%
Population Pyknosed Nuclei (%) [1, 4]: 10% and 6%
Population Tubulin-Different-Phenotype (%) [1, 4]: 9% and 5%
Total Cell Count [1, 4]: 210 and 248
Population Apoptotic (%) [1, 5]: 68% and 66%
Population Fragmented Nuclei (%) [1, 5]: 11% and 13%
Population Healthy Nuclei (%) [1, 5]: 77% and 78%
Population Hoechst High Intensity Objects (%) [1, 5]: 0%
Population Membrane Permeable-Phenotype (%) [1, 5]: 2%
Population Mitochondria Different-Phenotype (%) [1, 5]: 1% and 5%
Population Mitotic Cells (%) [1, 5]: 31% and 33%
Population Normal (%) [1, 5]: 99% and 100%
Population Pyknosed Nuclei (%) [1, 5]: 11% and 8%
Population Tubulin-Different-Phenotype (%) [1, 5]: 10% and 11%
Total Cell Count [1, 5]: 167 and 173
Population Apoptotic (%) [1, 6]: 57% and 53%
Population Fragmented Nuclei (%) [1, 6]: 10% and 14%
Population Healthy Nuclei (%) [1, 6]: 82% and 80%
Population Hoechst High Intensity Objects (%) [1, 6]: 0%
Population Membrane Permeable-Phenotype (%) [1, 6]: 1%
Population Mitochondria Different-Phenotype (%) [1, 6]: 0% and 1%
Population Mitotic Cells (%) [1, 6]: 42% and 46%
Population Normal (%) [1, 6]: 99% and 100%
Population Pyknosed Nuclei (%) [1, 6]: 6% and 5%
Population Tubulin-Different-Phenotype (%) [1, 6]: 8% and 3%
Total Cell Count [1, 6]: 205 and 242
Population Apoptotic (%) [1, 7]: 50% and 70%
Population Fragmented Nuclei (%) [1, 7]: 10% and 15%
Population Healthy Nuclei (%) [1, 7]: 79% and 78%
Population Hoechst High Intensity Objects (%) [1, 7]: 0%
Population Membrane Permeable-Phenotype (%) [1, 7]: 3% and 0%
Population Mitochondria Different-Phenotype (%) [1, 7]: 0%
Population Mitotic Cells (%) [1, 7]: 50% and 30%
Population Normal (%) [1, 7]: 100%
Population Pyknosed Nuclei (%) [1, 7]: 9% and 5%
Population Tubulin-Different-Phenotype (%) [1, 7]: 8% and 7%
Total Cell Count [1, 7]: 165 and 174
Population Apoptotic (%) [1, 8]: 50% and 62%
Population Fragmented Nuclei (%) [1, 8]: 13%
Population Healthy Nuclei (%) [1, 8]: 80% and 83%
Population Hoechst High Intensity Objects (%) [1, 8]: 0%
Population Membrane Permeable-Phenotype (%) [1, 8]: 1% and 2%
Population Mitochondria Different-Phenotype (%) [1, 8]: 1% and 0%
Population Mitotic Cells (%) [1, 8]: 50% and 37%
Population Normal (%) [1, 8]: 99% and 100%
Population Pyknosed Nuclei (%) [1, 8]: 5% and 3%
Population Tubulin-Different-Phenotype (%) [1, 8]: 4% and 1%
Total Cell Count [1, 8]: 211 and 238
Population Apoptotic (%) [1, 9]: 44% and 100%
Population Fragmented Nuclei (%) [1, 9]: 12% and 15%
Population Healthy Nuclei (%) [1, 9]: 82%
Population Hoechst High Intensity Objects (%) [1, 9]: 0%
Population Membrane Permeable-Phenotype (%) [1, 9]: 2% and 0%
Population Mitochondria Different-Phenotype (%) [1, 9]: 0%
Population Normal (%) [1, 9]: 100%
Population Pyknosed Nuclei (%) [1, 9]: 5% and 1%
Population Tubulin-Different-Phenotype (%) [1, 9]: 3% and 4%
Total Cell Count [1, 9]: 178 and 170
Population Apoptotic (%) [2, 4]: 15% and 42%
Population Fragmented Nuclei (%) [2, 4]: 4% and 3%
Population Healthy Nuclei (%) [2, 4]: 87% and 86%
Population Hoechst High Intensity Objects (%) [2, 4]: 9% and 4%
Population Membrane Permeable-Phenotype (%) [2, 4]: 3% and 2%
Population Mitochondria Different-Phenotype (%) [2, 4]: 11% and 15%
Population Mitotic Cells (%) [2, 4]: 84% and 57%
Population Normal (%) [2, 4]: 90% and 95%
Population Pyknosed Nuclei (%) [2, 4]: 8% and 10%
Population Tubulin-Different-Phenotype (%) [2, 4]: 50%
Total Cell Count [2, 4]: 707 and 682
Population Apoptotic (%) [2, 5]: 52% and 53%
Population Fragmented Nuclei (%) [2, 5]: 3% and 4%
Population Healthy Nuclei (%) [2, 5]: 88% and 81%
Population Hoechst High Intensity Objects (%) [2, 5]: 8% and 7%
Population Membrane Permeable-Phenotype (%) [2, 5]: 1% and 2%
Population Mitochondria Different-Phenotype (%) [2, 5]: 27% and 22%
Population Mitotic Cells (%) [2, 5]: 47% and 46%
Population Normal (%) [2, 5]: 91% and 92%
Population Pyknosed Nuclei (%) [2, 5]: 7% and 14%
Population Tubulin-Different-Phenotype (%) [2, 5]: 63% and 57%
Total Cell Count [2, 5]: 523 and 513
Population Apoptotic (%) [2, 6]: 36% and 32%
Population Fragmented Nuclei (%) [2, 6]: 5%
Population Healthy Nuclei (%) [2, 6]: 89%
Population Hoechst High Intensity Objects (%) [2, 6]: 7% and 8%
Population Membrane Permeable-Phenotype (%) [2, 6]: 3% and 1%
Population Mitochondria Different-Phenotype (%) [2, 6]: 3% and 5%
Population Mitotic Cells (%) [2, 6]: 63% and 68%
Population Normal (%) [2, 6]: 92% and 91%
Population Pyknosed Nuclei (%) [2, 6]: 4% and 5%
Population Tubulin-Different-Phenotype (%) [2, 6]: 28% and 35%
Total Cell Count [2, 6]: 1088 and 1072
Population Apoptotic (%) [2, 7]: 26% and 51%
Population Fragmented Nuclei (%) [2, 7]: 7% and 5%
Population Healthy Nuclei (%) [2, 7]: 87% and 89%
Population Hoechst High Intensity Objects (%) [2, 7]: 7%
Population Membrane Permeable-Phenotype (%) [2, 7]: 2% and 3%
Population Mitochondria Different-Phenotype (%) [2, 7]: 11% and 10%
Population Mitotic Cells (%) [2, 7]: 73% and 48%
Population Normal (%) [2, 7]: 92%
Population Pyknosed Nuclei (%) [2, 7]: 4% and 5%
Population Tubulin-Different-Phenotype (%) [2, 7]: 53% and 49%
Total Cell Count [2, 7]: 768 and 746
Population Apoptotic (%) [2, 8]: 7% and 15%
Population Fragmented Nuclei (%) [2, 8]: 16% and 12%
Population Healthy Nuclei (%) [2, 8]: 80% and 84%
Population Hoechst High Intensity Objects (%) [2, 8]: 12% and 10%
Population Membrane Permeable-Phenotype (%) [2, 8]: 6% and 4%
Population Mitochondria Different-Phenotype (%) [2, 8]: 0% and 1%
Population Mitotic Cells (%) [2, 8]: 92% and 84%
Population Normal (%) [2, 8]: 87% and 89%
Population Pyknosed Nuclei (%) [2, 8]: 2% and 3%
Population Tubulin-Different-Phenotype (%) [2, 8]: 15% and 19%
Total Cell Count [2, 8]: 2930 and 2368
Population Apoptotic (%) [2, 9]: 10% and 21%
Population Fragmented Nuclei (%) [2, 9]: 12%
Population Healthy Nuclei (%) [2, 9]: 84%
Population Hoechst High Intensity Objects (%) [2, 9]: 11%
Population Membrane Permeable-Phenotype (%) [2, 9]: 9% and 6%
Population Mitochondria Different-Phenotype (%) [2, 9]: 0% and 1%
Population Mitotic Cells (%) [2, 9]: 89% and 78%
Population Normal (%) [2, 9]: 88%
Population Pyknosed Nuclei (%) [2, 9]: 2%
Population Tubulin-Different-Phenotype (%) [2, 9]: 22% and 26%
Total Cell Count [2, 9]: 1797 and 1636
Population Apoptotic (%) [3, 4]: 80% and 65%
Population Healthy Nuclei (%) [3, 4]: 61% and 87%
Population Hoechst High Intensity Objects (%) [3, 4]: 0%
Population Membrane Permeable-Phenotype (%) [3, 4]: 0%
Population Mitochondria Different-Phenotype (%) [3, 4]: 0%
Population Mitotic Cells (%) [3, 4]: 20% and 35%
Population Normal (%) [3, 4]: 100%
Population Pyknosed Nuclei (%) [3, 4]: 10% and 7%
Population Tubulin-Different-Phenotype (%) [3, 4]: 51% and 83%
Population Fragmented Nuclei (%) [3, 5]: 4% and 14%
Population Healthy Nuclei (%) [3, 5]: 88% and 80%
Population Hoechst High Intensity Objects (%) [3, 5]: 0%
Population Membrane Permeable-Phenotype (%) [3, 5]: 1% and 0%
Population Mitochondria Different-Phenotype (%) [3, 5]: 1% and 0%
Population Mitotic Cells (%) [3, 5]: 41% and 100%
Population Normal (%) [3, 5]: 100%
Population Pyknosed Nuclei (%) [3, 5]: 7% and 4%
Population Tubulin-Different-Phenotype (%) [3, 5]: 88% and 35%
Population Apoptotic (%) [3, 6]: 56% and 50%
Population Healthy Nuclei (%) [3, 6]: 91% and 73%
Population Hoechst High Intensity Objects (%) [3, 6]: 0%
Population Membrane Permeable-Phenotype (%) [3, 6]: 0% and 3%
Population Mitochondria Different-Phenotype (%) [3, 6]: 0%
Population Mitotic Cells (%) [3, 6]: 43% and 50%
Population Normal (%) [3, 6]: 100%
Population Pyknosed Nuclei (%) [3, 6]: 6% and 13%
Population Tubulin-Different-Phenotype (%) [3, 6]: 85% and 48%
Population Apoptotic (%) [3, 7]: 58% and 50%
Population Healthy Nuclei (%) [3, 7]: 89% and 62%
Population Hoechst High Intensity Objects (%) [3, 7]: 0%
Population Membrane Permeable-Phenotype (%) [3, 7]: 0% and 10%
Population Mitochondria Different-Phenotype (%) [3, 7]: 1% and 0%
Population Mitotic Cells (%) [3, 7]: 41% and 50%
Population Normal (%) [3, 7]: 100%
Population Pyknosed Nuclei (%) [3, 7]: 8% and 12%
Population Tubulin-Different-Phenotype (%) [3, 7]: 83% and 40%
Population Apoptotic (%) [3, 8]: 42% and 46%
Population Healthy Nuclei (%) [3, 8]: 72% and 90%
Population Hoechst High Intensity Objects (%) [3, 8]: 0%
Population Membrane Permeable-Phenotype (%) [3, 8]: 2% and 0%
Population Mitochondria Different-Phenotype (%) [3, 8]: 0%
Population Mitotic Cells (%) [3, 8]: 57% and 53%
Population Normal (%) [3, 8]: 100%
Population Pyknosed Nuclei (%) [3, 8]: 11% and 5%
Population Tubulin-Different-Phenotype (%) [3, 8]: 60% and 91%
Population Apoptotic (%) [3, 9]: 50% and 67%
Population Healthy Nuclei (%) [3, 9]: 73% and 91%
Population Hoechst High Intensity Objects (%) [3, 9]: 0%
Population Membrane Permeable-Phenotype (%) [3, 9]: 4% and 0%
Population Mitochondria Different-Phenotype (%) [3, 9]: 4% and 0%
Population Mitotic Cells (%) [3, 9]: 50% and 32%
Population Normal (%) [3, 9]: 100%
Population Pyknosed Nuclei (%) [3, 9]: 13% and 6%
Population Tubulin-Different-Phenotype (%) [3, 9]: 63% and 88%
